INS-1E GSIS act – GLuc luminescence reporter in INS-1E cells, primary screen for activators of glucose-dependent secretion of insulin; INS-1E GLuc reporter insulin secretion, 2-3 h; activation, % at 16.6 µM; 370,000 compounds, 0.61% hits;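 active means lowest replicate activation of at least 40%, so every replicate reaches that level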;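 further: 0% = median of neutral control wells and 100% = median of IBMX positive control wells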
CaV13 FRET inh – Disruptors of the CACNA1D IQ motif to Ca2+-dependent inactivation inhibitor domain association, primary screening, Förster resonance energy transfer in intact living … | HEK cells, CFP/YFP FRET ICDI-IQ, plate reader, 10 min; percent FRET-ratio fall versus neutral wells | inhibition, % at 12.3 µM | 340,000 compounds, 0.098% hits;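 active means mean replicate inhibition of at least 30% and at least 1% of replicates passing that level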;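 further: 0% = median of the neutral control wells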
Xi reactivation – activators of inactive X chromosome reactivation, primary screen, imaging, XiGFP fibroblasts, GFP high-content imaging, set 2; XiGFP mouse fibroblasts, % GFP-positive cells imaging, 3 d; cells co-treated with 5-aza-dC sensitizer; scaled so ellipticine positive control = 100%; activation, % at 7.58 µM; 360,000 compounds, 0.055% hits; AID 743238, 2013;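 active means mean normalized replicate activation at least 10% and every replicate at or above 10%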;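 further: 0% = median of on-plate neutral control wells and 100% = ellipticine 6 µM median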
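Material: XiGFP fibroblasts, SV40-immortalized; Buffer or medium: DMEM containing 5-aza-dC; Compound dosing: single point; Times: 3 days compound exposure.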
GAA850 FXN act – FXN promoter activators, primary screen, cell-based, luciferase luminescence, HEK293 lucGAA850; activation, % at 6 µM; 360,000 compounds, 0.56% hits; HEK293 lucGAA850 FXN promoter luciferase reporter, 24 h; percent of 10 µM SAHA response;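 active means activation above the average of all compounds screened plus 3 SD, cutoff fixed separately per campaign, cut at about 7.5% in these data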;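 further: 0% = DMSO wells and 100% = 10 µM SAHA wells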
GAA30 FXN cntr – GAA30 FXN promoter activators, confirmation, counter-screen for GAA850 frataxin promoter activator project, cell-based, luminescence, HEK293, lucGAA30, triplicate; shares compounds with GAA850 FXN act; HEK293 lucGAA30 FXN promoter luciferase, 24 h; DMSO = 0%, 5 µM ipriflavone = 100%; activation, % at 6 µM; 1,900 compounds, 66% hits; AID 588350, 2011;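 active means mean activation above the mean of solvent-only control wells plus 3 SD, cut at about 22% in these data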;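 further: counterscreen of GAA850 promoter hits where activity marks nonselective or luminescence artifacts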
FXN GAA850 conf – FXN GAA850 promoter activators in reporter cells, confirmation, cell-based, luminescence, HEK293 lucGAA850, triplicate; shares compounds with GAA850 FXN act; HEK293 lucGAA850 FXN promoter luciferase reporter, 24 h; 100% = activation by SAHA; activation, % at 6 µM; 1,900 compounds, 86% hits;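 active means mean activation above a set limit taken from the primary screen, cut at about 8% in these data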;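 further: 0% = DMSO wells and 100% = 10 µM SAHA wells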
Starred values were filed as active, the others as inactive; nt = no result given. A selection: hits, their analogues and other compounds. The true share with any hit is near 1%.

SMILES | INS-1E GSIS act | CaV13 FRET inh | Xi reactivation | GAA850 FXN act | GAA30 FXN cntr | FXN GAA850 conf
C/C=C/c1cccc(-c2nc(C(=O)N(C)C)cc3c2[C@@H](CCO)N([S@](=O)C(C)(C)C)C3)c1 | 14 | nt | 0 | nt | nt | nt
COc1ccc(C#Cc2cccc(-c3nc(C(=O)N4CCN(Cc5ccccc5)CC4)cc4c3[C@H](CCO)N(S(=O)C(C)(C)C)C4)c2)cc1OC (some centres not stated) | 1 | nt | 0 | nt | nt | nt
O=C(CN1CCOCC1)N[C@@H]1CC[C@H](CCNC(=O)C2CCC2)O[C@H]1CO | 1 | nt | 0 | nt | nt | nt
O=C1[C@H]2[C@@H](c3ccc(Cl)cc3)N3C(=O)N(c4cccc(Cl)c4)C(=O)[C@@]3(Cc3ccccc3)[C@H]2C(=O)N1C1CCCCC1 | 4 | -7 | 0 | 8.2* | -10 | 0
Cc1ccc(N2C(=O)N3[C@H](c4ccc(F)cc4)[C@@H]4C(=O)N(C5CCCCC5)C(=O)[C@@H]4[C@]3(Cc3ccccc3)C2=O)cc1 | 19 | -5 | 0 | 12* | 31* | 11*
O=C1C2=C(NC(=S)NC2c2ccc(Cl)cc2)NC(c2ccc(Cl)cc2)N1c1ccc(Cl)cc1 (configuration not stated) | nt | -4 | nt | 4 | nt | nt
COc1cc(/C=C2/C(=O)CNC2=O)ccc1O | 13 | -4 | 0 | 2 | nt | nt
CCCCC(=O)NC(=S)Nc1cccc(Cl)c1N1CCCCC1 | nt | -3 | 0 | 10* | 13 | 9.6*
O=c1[nH]c2ccccc2nc1/C=C/c1ccc(O)cc1 | 2 | -12 | 0 | 7.6* | 121* | 35*
CS(=O)(=O)N1C[C@@H]2N[C@H](C1)C2c1ccc(-c2ccc(F)cc2)cc1 (some centres not stated) | 6 | nt | 0 | nt | nt | nt
COc1cccc(S(=O)(=O)N2C[C@@H]3N[C@H](C2)C3c2ccc(-c3ccc(C(=O)N(C)C)cc3)cc2)c1 (some centres not stated) | 1 | nt | 0 | nt | nt | nt
COc1ccccc1Nc1nc(-c2cccs2)cs1 | 2 | -7 | nt | 10* | 126* | 40*
CC=Cc1ccc2n(c1=O)C[C@H]1[C@H](CO)[C@@H](C(=O)NCC3CC3)N(C(=O)C3CCOCC3)[C@@H]21 (mixture of isomers) | -1 | nt | 0 | nt | nt | nt
CCCCn1cnc2c(SCc3ccc(Br)cc3)nc(N)nc21 | nt | -18 | 0 | 7.8* | 29* | 18*
CC(C)(C)c1cc(C(=O)N/N=C/c2ccco2)n[nH]1 | -2 | -8 | nt | 8.3* | 73* | 29*
COc1ccc(CNC(N)=O)cc1OC | nt | nt | nt | 3 | nt | nt
O=C(c1ccncc1)N1C[C@@H]2[C@H](c3ccccc31)[C@@H](CO)N2C(=O)c1ccccn1 | -7 | nt | 0 | nt | nt | nt
COc1ccc(S(=O)(=O)N(C)C[C@@H]2OCCCC[C@@H](C)Oc3ccc(NS(C)(=O)=O)cc3C(=O)N([C@@H](C)CO)C[C@@H]2C)cc1 | 27 | nt | 0 | nt | nt | nt
COC(=O)CN1C(c2cccc(Cl)c2)=Nc2ccc(Cl)cc2C1c1ccccc1 (configuration not stated) | nt | -15 | 0 | 8.5* | 39* | 15*
Cc1ccc(CN2C(=O)CCC2(C)c2nnnn2-c2c(C)cccc2C)cc1 (configuration not stated) | -29 | -5 | 0 | nt | nt | nt
COc1ccc(C(=O)Nc2nc3ccccc3s2)cc1OC | -7 | 4 | 0 | 11* | 116* | 29*
COc1ccccc1CCn1cnc(-c2ccccc2)c1CC(C)C | nt | -5 | 0 | nt | nt | nt
C[C@H](CO)N1C[C@H](C)[C@H](CN(C)C(=O)Nc2ccccc2)OCCCC[C@H](C)Oc2ccc(NC(=O)c3ccncc3)cc2C1=O | -5 | nt | 0 | nt | nt | nt
Nc1c(-c2ccccc2)cnc2c(-c3ccccc3)cnn12 | 0 | -21 | 0 | 8.4* | 91* | 35*
CN=C1S/C(=C\c2ccc(O)c(OC)c2)C(=O)N1C | 15 | -5 | 0 | 9.9* | 113* | 35*
O=C1CSc2ccc(C(=O)NCCC3=CCCCC3)cc2N1 | -2 | -4 | nt | 7.8* | 76* | 24*

Bioassay records from PubChem.
